In ChEMBL document CHEMBL1153046, “Synthesis and antitumor activity of substituted triazolo[4,3-a]pyrimidin-6-sulfonamide with an incorporated thiazolidinone moiety” (2009):

Key:
Format in all cases: functional
HL-60(TB) = experiment: Growth inhibition of human HL-60(TB) cells after 48 hrs by sulforhodamine B assay; conditions: HL-60, 48 h
Outline: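 NCI 60-cell-line panel. Cells were grown in RPMI1640 with 5% fetal calf serum and 2 mM L-glutamine, seeded at a density suited to each line, and preincubated 24 h. Compounds were tested at a minimum of five concentrations at 10-fold dilutions over a 5-log range, with 48 h continuous exposure. Growth was read by sulforhodamine B protein staining, and GI50 was taken from dose-response curves.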

SK-OV-3 = experiment: Growth inhibition of human SKOV3 cells after 48 hrs by sulforhodamine B assay; conditions: SK-OV-3, 48 h
Outline: (§1)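 NCI 60-cell-line panel. Cells are grown in RPMI1640 with 5% fetal calf serum and 2 mM L-glutamine, seeded at a density set by growth characteristics, and preincubated 24 h. Compound is tested at a minimum of five concentrations at 10-fold dilution, with 48 h continuous exposure. Viability is read by sulforhodamine B protein assay. GI50, TGI and LC50 come from dose-response curves.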

HOP-62 = experiment: Growth inhibition of human HOP62 cells after 48 hrs by sulforhodamine B assay; conditions: HOP-62, 48 h; outline: as §1
MCF7 = experiment: Antiproliferative activity against human MCF7 cells assessed as cell growth at 100 uM after 48 hrs by alamar blue assay; conditions: MCF7, 48 h, read-out: Activity
Outline: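 NCI three-cell-line primary screen. Cells are seeded and preincubated in microtiter plates. Compound is added at a single 10^-4 M concentration and cultures are incubated 48 h. The end-point is read with alamar blue. Results are given as percent growth relative to untreated control cells.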

NCI-H226 = experiment: Growth inhibition of human NCI-H226 cells after 48 hrs by sulforhodamine B assay; conditions: NCI-H226, 48 h; outline: as §1
SF-268 = experiment: Growth inhibition of human SF268 cells after 48 hrs by sulforhodamine B assay; conditions: SF-268, 48 h; outline: as §1
MDA-MB-231 = experiment: Growth inhibition of human MDA-MB-231 cells after 48 hrs by sulforhodamine B assay; conditions: MDA-MB-231, 48 h; outline: as §1
OVCAR-3 = experiment: Growth inhibition of human OVCAR-3 cells after 48 hrs by sulforhodamine B assay; conditions: OVCAR-3, 48 h; outline: as §1
SK-MEL-2 = experiment: Growth inhibition of human SK-MEL-2 cells after 48 hrs by sulforhodamine B assay; conditions: SK-MEL-2, 48 h; outline: as §1
HCC 2998 = experiment: Growth inhibition of human HCC2998 cells after 48 hrs by sulforhodamine B assay; conditions: HCC 2998, 48 h; outline: as §1
SK-MEL-5 = experiment: Growth inhibition of human SK-MEL-5 cells after 48 hrs by sulforhodamine B assay; conditions: SK-MEL-5, 48 h; outline: as §1
[1] = Growth inhibition of human […] cells after 48 hrs by sulforhodamine B assay; outline: as §1
NCI-H322M = experiment: Growth inhibition of human NCI-H322M cells after 48 hrs by sulforhodamine B assay; outline: as §1
NCI-H23 = experiment: Growth inhibition of human NCI-H23 cells after 48 hrs by sulforhodamine B assay; conditions: NCI-H23, 48 h; outline: as §1
A549 = experiment: Growth inhibition of human A549 cells after 48 hrs by sulforhodamine B assay; conditions: A549, 48 h; outline: as §1
SK-MEL-28 = experiment: Growth inhibition of human SK-MEL-28 cells after 48 hrs by sulforhodamine B assay; conditions: SK-MEL-28, 48 h; outline: as §1
SNB-75 = experiment: Growth inhibition of human SNB75 cells after 48 hrs by sulforhodamine B assay; conditions: SNB-75, 48 h
Outline: (§2)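 NCI 60-cell-line panel (nine cancer types), with cells grown in RPMI1640 plus 5% fetal calf serum and 2 mM L-glutamine. Cells are seeded at a density that depends on the line and preincubated 24 h. Compounds are then applied at a minimum of five 10-fold dilutions over a 5-log range with 48 h continuous exposure. Viability is read by SRB protein assay, and GI50 is derived from dose-response curves in units of 10^-5 M.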

NCI-H460 = experiment: Growth inhibition of human NCI-H460 cells after 48 hrs by sulforhodamine B assay; conditions: NCI-H460, 48 h; outline: as §1
LOX IMVI = experiment: Growth inhibition of human LOXIMVI cells after 48 hrs by sulforhodamine B assay; outline: as §1
OVCAR-8 = experiment: Growth inhibition of human OVCAR8 cells after 48 hrs by sulforhodamine B assay; conditions: OVCAR-8, 48 h; outline: as §1
HT-29 = experiment: Growth inhibition of human HT-29 cells after 48 hrs by sulforhodamine B assay; conditions: HT-29, 48 h; outline: as §1
HCT-15 = experiment: Growth inhibition of human HCT15 cells after 48 hrs by sulforhodamine B assay; conditions: HCT-15, 48 h; outline: as §1
UACC-62 = experiment: Growth inhibition of human UACC62 cells after 48 hrs by sulforhodamine B assay; conditions: UACC-62, 48 h; outline: as §2
HOP-92 = experiment: Growth inhibition of human HOP92 cells after 48 hrs by sulforhodamine B assay; conditions: HOP-92, 48 h; outline: as §1
OVCAR-4 = experiment: Growth inhibition of human OVCAR4 cells after 48 hrs by sulforhodamine B assay; conditions: OVCAR-4, 48 h; outline: as §1
786-0 = experiment: Growth inhibition of human 786-0 cells after 48 hrs by sulforhodamine B assay; conditions: 786-0, 48 h; outline: as §1
MOLT-4 = experiment: Growth inhibition of human MOLT4 cells after 48 hrs by sulforhodamine B assay; conditions: MOLT-4, 48 h; outline: as §1
SF-539 = experiment: Growth inhibition of human SF539 cells after 48 hrs by sulforhodamine B assay; conditions: SF-539, 48 h; outline: as §1
[2] = read-out: LC50 (the source's name)

COc1ccc(/C=N/c2nc3[nH]nc(C)n3c(=O)c2S(=O)(=O)NN2C(=O)C(CN3CCN(C)CC3)SC2c2ccc(OC)cc2)cc1 (stereo not given)
GI50 (HL-60(TB)): 28.2 µM
LC50 (HL-60(TB)): > 100 µM
TGI (HL-60(TB)): 86.8 µM
GI50 (SK-OV-3): 27.1 µM
TGI (SK-OV-3): 73.3 µM
GI50 (HOP-62): 20.2 µM
LC50 (HOP-62): 82.6 µM
TGI (HOP-62): 40.9 µM
growth at 100 µM (MCF7): 9%
GI50 (NCI-H226): 12.4 µM
LC50 (concentration killing 50% of cells) (NCI-H226): 75.7 µM
TGI (NCI-H226): 30.6 µM
GI50 (SF-268): 17.7 µM
TGI (SF-268): 42 µM
CC50 (SF-268; [2]): 99.6 µM
GI50 (MDA-MB-231): 12.2 µM
LC50 (50% lethal concentration) (MDA-MB-231): 88.6 µM
TGI (MDA-MB-231): 32.9 µM
GI50 (OVCAR-3): 21.5 µM
LC50 (concentration killing 50% of cells) (OVCAR-3): 75.3 µM
TGI (OVCAR-3): 40.2 µM
GI50 (SK-MEL-2): 21.3 µM
LC50 (concentration killing 50% of cells) (SK-MEL-2): 99.4 µM
TGI (SK-MEL-2): 46.1 µM
GI50 (HCC 2998): 8.59 µM
LC50 (HCC 2998): 71.9 µM
TGI (HCC 2998): 22.5 µM
GI50 (SK-MEL-5): 19.3 µM
TGI (SK-MEL-5): 39 µM
CC50 (SK-MEL-5; [2]): 78.5 µM
GI50 [1]: 14.1 µM
TGI [1]: 39 µM
CC50 [1, 2]: > 100 µM
GI50 (NCI-H322M): 21.1 µM
TGI (NCI-H322M): 51.1 µM
GI50 (NCI-H23): 20.5 µM
TGI (NCI-H23): 48.1 µM
GI50 (A549): 13.4 µM
TGI (A549): 50.8 µM
GI50 (SK-MEL-28): 30.3 µM
TGI (SK-MEL-28): 78.2 µM
GI50 (SNB-75): 23.6 µM
TGI (SNB-75): 51.8 µM
GI50 (NCI-H460): 16.4 µM
TGI (NCI-H460): 46.7 µM
GI50 (LOX IMVI): 7.4 µM
TGI (LOX IMVI): > 100 µM
GI50 (OVCAR-8): 7.82 µM
TGI (OVCAR-8): 47.2 µM
GI50 (HT-29): 34.7 µM
GI50 (HCT-15): 17.2 µM
TGI (HCT-15): 70.8 µM
GI50 (UACC-62): 18.9 µM
TGI (UACC-62): 38.4 µM
CC50 (UACC-62; [2]): 77.8 µM
GI50 (HOP-92): 17.8 µM
LC50 (HOP-92): 74.2 µM
TGI (HOP-92): 36.4 µM
GI50 (OVCAR-4): 23.3 µM
LC50 (OVCAR-4): 96.5 µM
TGI (OVCAR-4): 47.4 µM
GI50 (786-0): 16.2 µM
TGI (786-0): 31.2 µM
CC50 (786-0; [2]): 59.9 µM
GI50 (MOLT-4): 17.8 µM
TGI (MOLT-4): 58.9 µM
CC50 (MOLT-4; [2]): > 100 µM
GI50 (SF-539): 6.5 µM
LC50 (SF-539): 61.2 µM
TGI (SF-539): 21.8 µM
